# Measured values from ChEMBL document CHEMBL1140690, “5-((4-Aminopiperidin-1-yl)methyl)pyrrolotriazine dual inhibitors of EGFR and HER2 protein tyrosine kinases” (Bioorg Med Chem Lett, 2007).
# The source made the active and inactive calls. The rule behind the calls is not given here.
# Legend:
# [1] = target: Receptor tyrosine-protein kinase erbB-2 (Homo sapiens, UniProt P04626); assay: Inhibition of human recombinant HER2 expressed in insect Sf9 cells
# [2] = target: Epidermal growth factor receptor (Homo sapiens, UniProt P00533); assay: Inhibition of human recombinant EGFR expressed in insect Sf9 cells
# NCI-N87 [3] = assay: Antiproliferative activity against human N87 cells
# HT-29 = assay: Antiproliferative activity against human HT29 cells; type: functional, cell-based
# Summary of the method: (§1)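 HT29 (colon carcinoma) and A2780 (ovarian carcinoma) lines, stated not to rely on EGFR or HER2 signalling, serve as counter-screen lines; proliferation IC50 reported.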
# HT29 = assay: Antiproliferative activity against human HT29 cells
# A2780 = assay: Antiproliferative activity against human A2780 cells; type: functional, cell-based; summary of the method: as §1
# Liver = assay: Metabolic stability in mouse liver microsomes at 3 uM after 10 mins in presence of NADPH; type: ADME, Microsome
# Summary of the method: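 Mouse liver microsomes with NADPH; compound at 3 µM, incubated 10 min; metabolic rate expressed as nmol/min/mg protein.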
# [4] = AUC (0 to 4 hrs) in BALB/c mouse at 50 mg/kg, po after 4 hrs; type: ADME, organism-based; design: time < 4 hr, dose 50 mg/kg, route oral; settings: plasma
# [5] = Drug level in BALB/c mouse plasma at 50 mg/kg, po after 4 hrs; type: ADME, organism-based; design: dose 50 mg/kg, route oral
# Summary of the method: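 Single oral 50 mg/kg dose in Tween 80/PEG400/water (10/40/50, v/v/v) to three male Balb/C mice; plasma concentration at 4 h averaged, AUC0–4h also derived.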
# NCI-N87 [6] = assay: Antitumor activity against human N87 cells xenografted in athymic mouse at 240 mg/kg, sc QD after 21 days; type: functional; settings: 504 h
# GEO = assay: Antitumor activity against human GEO cells xenografted in athymic mouse at 180 mg/kg, sc QD after 10 days; type: functional, organism-based; design: dose 180 mg/kg
# NCI-N87 [7] = assay: Antitumor activity against human N87 cells xenografted in athymic mouse at 180 mg/kg, po QD after 21 days; settings: 504 h; for minimal effective dose at 180 mg/kg: read-out: MED
# [8] = Inhibition of PKA; design: species or system Homo sapiens
# Summary of the method: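 Kinase panel IC50s, each reported as the mean of at least three determinations.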
# [9] = Antitumor activity against human GEO cells xenografted in athymic mouse at 135 mg/kg, sc BID after 14 days; type: functional; settings: 336 h, route subcutaneous
# Sequence of Epidermal growth factor receptor (P00533 whole entry): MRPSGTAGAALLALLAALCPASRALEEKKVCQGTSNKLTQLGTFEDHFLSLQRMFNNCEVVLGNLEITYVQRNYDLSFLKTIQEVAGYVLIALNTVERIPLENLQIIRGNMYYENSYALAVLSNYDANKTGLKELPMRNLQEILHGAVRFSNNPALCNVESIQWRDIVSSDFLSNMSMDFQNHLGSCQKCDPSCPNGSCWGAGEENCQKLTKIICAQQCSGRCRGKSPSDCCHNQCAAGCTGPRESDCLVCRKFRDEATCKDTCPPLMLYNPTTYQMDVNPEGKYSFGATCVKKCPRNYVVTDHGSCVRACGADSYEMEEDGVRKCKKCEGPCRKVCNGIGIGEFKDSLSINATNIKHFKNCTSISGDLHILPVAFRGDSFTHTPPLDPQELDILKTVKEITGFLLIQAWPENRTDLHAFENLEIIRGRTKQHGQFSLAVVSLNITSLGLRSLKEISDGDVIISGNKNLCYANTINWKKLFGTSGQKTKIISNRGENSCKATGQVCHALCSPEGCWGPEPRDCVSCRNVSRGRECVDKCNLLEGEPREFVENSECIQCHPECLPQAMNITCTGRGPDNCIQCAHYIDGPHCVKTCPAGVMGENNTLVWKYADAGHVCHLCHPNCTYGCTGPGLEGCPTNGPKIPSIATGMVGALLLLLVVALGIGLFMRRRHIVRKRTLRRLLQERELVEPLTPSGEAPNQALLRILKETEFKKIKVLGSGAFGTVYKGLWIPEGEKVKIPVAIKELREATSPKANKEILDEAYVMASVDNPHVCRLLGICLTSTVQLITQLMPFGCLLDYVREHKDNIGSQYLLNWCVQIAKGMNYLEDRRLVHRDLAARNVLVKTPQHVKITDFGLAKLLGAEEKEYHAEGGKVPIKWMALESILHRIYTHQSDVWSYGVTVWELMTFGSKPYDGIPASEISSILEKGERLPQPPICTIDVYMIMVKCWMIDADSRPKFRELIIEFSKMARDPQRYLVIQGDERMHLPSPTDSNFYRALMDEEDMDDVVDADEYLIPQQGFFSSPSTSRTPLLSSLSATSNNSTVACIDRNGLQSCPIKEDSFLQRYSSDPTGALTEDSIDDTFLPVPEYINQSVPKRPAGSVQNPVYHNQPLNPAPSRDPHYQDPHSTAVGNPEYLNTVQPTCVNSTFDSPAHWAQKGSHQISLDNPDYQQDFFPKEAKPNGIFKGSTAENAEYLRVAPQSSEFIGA
# Sequence of Receptor tyrosine-protein kinase erbB-2 (P04626 whole entry): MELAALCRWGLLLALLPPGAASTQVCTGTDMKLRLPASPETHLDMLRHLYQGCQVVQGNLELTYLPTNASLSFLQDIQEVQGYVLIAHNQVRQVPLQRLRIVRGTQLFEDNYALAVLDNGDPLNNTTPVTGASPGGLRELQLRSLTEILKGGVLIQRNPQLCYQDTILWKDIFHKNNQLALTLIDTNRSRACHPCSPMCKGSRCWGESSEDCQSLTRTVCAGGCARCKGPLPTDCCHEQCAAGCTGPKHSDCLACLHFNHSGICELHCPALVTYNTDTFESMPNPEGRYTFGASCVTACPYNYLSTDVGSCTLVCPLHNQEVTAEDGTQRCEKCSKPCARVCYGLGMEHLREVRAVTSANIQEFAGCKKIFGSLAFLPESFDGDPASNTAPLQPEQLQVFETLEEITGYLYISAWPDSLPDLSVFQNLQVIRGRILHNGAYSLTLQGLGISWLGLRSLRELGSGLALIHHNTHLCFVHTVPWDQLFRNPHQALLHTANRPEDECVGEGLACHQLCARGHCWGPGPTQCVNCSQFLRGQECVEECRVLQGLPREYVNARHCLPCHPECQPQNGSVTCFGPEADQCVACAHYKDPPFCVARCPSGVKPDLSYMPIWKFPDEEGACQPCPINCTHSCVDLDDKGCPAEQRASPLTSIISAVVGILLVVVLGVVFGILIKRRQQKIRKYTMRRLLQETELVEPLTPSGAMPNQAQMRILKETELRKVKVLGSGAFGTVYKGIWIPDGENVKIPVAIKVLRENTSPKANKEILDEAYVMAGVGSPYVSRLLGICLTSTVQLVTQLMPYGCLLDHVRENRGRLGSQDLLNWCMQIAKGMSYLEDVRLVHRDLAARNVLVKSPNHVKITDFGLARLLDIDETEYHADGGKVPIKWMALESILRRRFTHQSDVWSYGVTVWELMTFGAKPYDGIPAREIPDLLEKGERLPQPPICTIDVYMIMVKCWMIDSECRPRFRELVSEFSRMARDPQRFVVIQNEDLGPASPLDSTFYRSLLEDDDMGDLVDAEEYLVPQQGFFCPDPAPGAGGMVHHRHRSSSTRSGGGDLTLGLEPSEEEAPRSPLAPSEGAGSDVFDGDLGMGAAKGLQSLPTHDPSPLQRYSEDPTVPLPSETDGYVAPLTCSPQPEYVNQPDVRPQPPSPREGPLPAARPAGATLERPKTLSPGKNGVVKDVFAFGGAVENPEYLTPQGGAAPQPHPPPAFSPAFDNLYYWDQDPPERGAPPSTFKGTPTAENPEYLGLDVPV
Structure (SMILES),IC50 [1] [nM],IC50 [2] [nM],IC50 (NCI-N87 [3]) [nM],IC50 (HT-29) [nM],IC50 (A2780) [nM],AUC(0-t) at 4 h [4] [µM·h],concentration at 4 h [5] [µM],further results
NC1CCN(Cc2ccn3ncnc(Nc4ccc(OCc5cccc(F)c5)c(Cl)c4)c23)CC1,32,38,83,,,,,
COc1cn2ncnc(Nc3ccc4c(cnn4Cc4cccc(F)c4)c3)c2c1CN1CCC(N)CC1,43,40,430,,,,,
CC(=O)NC1CCN(Cc2ccn3ncnc(Nc4ccc5c(cnn5Cc5cccc(F)c5)c4)c23)CC1,180,380,290,> 10000,,,,IC50 (HT29): > 10000 nM
CS(=O)(=O)CCNC1CCN(Cc2ccn3ncnc(Nc4ccc5c(cnn5Cc5cccc(F)c5)c4)c23)CC1,190,200,700,,,,,
Cc1cncc(COc2ccc(Nc3ncnn4ccc(CN5CCC(N)CC5)c34)cc2Cl)c1,60,,180,3500,3500,7.8,1.8,metabolic rate (Liver): 0 nmol/min/mg
NC1CCN(Cc2ccn3ncnc(Nc4ccc(OCc5ccccn5)c(Cl)c4)c23)CC1,22,36,58,2000,2000,13,3.7,metabolic rate (Liver): 0.04 nmol/min/mg; inhibition in vivo at 240 mg/kg (NCI-N87 [6]; dose 240 mg/kg): 110%; minimal effective dose (NCI-N87 [6]; read-out: MED): 120 mg/kg
N[C@@H]1CCN(Cc2ccn3ncnc(Nc4ccc5c(cnn5Cc5cccc(F)c5)c4)c23)C1,70,60,830,3900,3900,,,
CC1(N)CCN(Cc2ccn3ncnc(Nc4ccc5c(cnn5Cc5cccc(F)c5)c4)c23)CC1,43,50,70,6100,,,,IC50 (HT29): 6100 nM
NCC1CCN(Cc2ccn3ncnc(Nc4ccc5c(cnn5Cc5cccc(F)c5)c4)c23)CC1,38,35,140,2900,2900,,,
CNC1CCN(Cc2ccn3ncnc(Nc4ccc5c(cnn5Cc5cccc(F)c5)c4)c23)CC1,54,63,78,7300,7300,,,
COc1cn2ncnc(Nc3ccc4c(cnn4Cc4cccc(F)c4)c3)c2c1CN1CCCNCC1,170,190,3700,,,,,
NC1CCN(Cc2ccn3ncnc(Nc4ccc(OCc5cnccn5)c(Cl)c4)c23)CC1,26,32,72,3500,3500,21,6.3,metabolic rate (Liver): 0.12 nmol/min/mg; Activity (GEO): inactive; inhibition in vivo at 180 mg/kg (NCI-N87 [7]): 63%; minimal effective dose at 180 mg/kg (NCI-N87 [7]): 180 mg/kg
CN(C)C1CCN(Cc2ccn3ncnc(Nc4ccc5c(cnn5Cc5cccc(F)c5)c4)c23)CC1,110,100,450,7600,7600,,,
Fc1cccc(Cn2ncc3cc(Nc4ncnn5ccc(COC[C@@H]6CNCCO6)c45)ccc32)c1,,,,8700,,,,IC50 [8]: > 50000 nM
NC1CCN(Cc2ccn3ncnc(Nc4ccc5c(cnn5Cc5ccncc5)c4)c23)CC1,190,530,470,> 5000,> 5000,,,
O=C(CO)NC1CCN(Cc2ccn3ncnc(Nc4ccc5c(cnn5Cc5cccc(F)c5)c4)c23)CC1,120,110,310,9500,9500,,,
NC1CCN(Cc2ccn3ncnc(Nc4ccc(OCc5cccnc5)c(Cl)c4)c23)CC1,36,150,230,2700,2700,30,7.5,
NC1CCN(Cc2ccn3ncnc(Nc4ccc5c(cnn5Cc5ccccn5)c4)c23)CC1,35,47,120,> 10000,> 10000,3.6,1.6,metabolic rate (Liver): 0.01 nmol/min/mg
NC1CCN(Cc2ccn3ncnc(Nc4ccc5c(cnn5Cc5cccnc5)c4)c23)CC1,34,190,86,> 5000,> 5000,22,4.5,metabolic rate (Liver): 0.01 nmol/min/mg
Fc1cccc(Cn2ncc3cc(Nc4ncnn5ccc(CN6CCCNCC6)c45)ccc32)c1,,,110,3600,3600,,,inhibition in vivo at 135 mg/kg ([9]; dose 135 mg/kg): 78%; minimal effective dose ([9]; read-out: MED): 90 mg/kg; inhibition in vivo at 180 mg/kg (NCI-N87 [7]): 121%; minimal effective dose at 180 mg/kg (NCI-N87 [7]): 90 mg/kg
NC1CCN(Cc2ccn3ncnc(Nc4ccc(OCc5cccc[n+]5[O-])c(Cl)c4)c23)CC1,18,70,110,> 5000,> 5000,15,3.9,metabolic rate (Liver): 0 nmol/min/mg; Activity (GEO): inactive
Fc1cccc(Cn2ncc3cc(Nc4ncnn5ccc(CNC6CCNCC6)c45)ccc32)c1,76,110,1150,5000,5000,,,
N[C@H]1CCN(Cc2ccn3ncnc(Nc4ccc5c(cnn5Cc5cccc(F)c5)c4)c23)C1,52,50,810,6500,6500,,,
Fc1cccc(COc2ccc(Nc3ncnn4ccc(CN5CCCNCC5)c34)cc2Cl)c1,41,48,600,,,,,
Cc1cncc(Cn2ncc3cc(Nc4ncnn5ccc(CN6CCC(N)CC6)c45)ccc32)c1,13,19,36,> 5000,> 5000,9.9,1.3,metabolic rate (Liver): 0.06 nmol/min/mg; Activity (GEO): inactive; inhibition in vivo at 180 mg/kg (NCI-N87 [7]): 89%; minimal effective dose at 180 mg/kg (NCI-N87 [7]): 120 mg/kg
OCCNC1CCN(Cc2ccn3ncnc(Nc4ccc5c(cnn5Cc5cccc(F)c5)c4)c23)CC1,31,,73,5400,5400,,,
